Experimental data from paper PMC3344817 (ChemMedChem, 2011).

Legend:
Molt 4/C8 T-lymphocytes = assay: Cytotoxicity; type: cell-based, human; conditions: for IC50: Homo sapiens, Molt4/C8, 72 h, read-out: IC50, Molt 4/C8 cells; for RP (relative potency), Molt 4/C8 cells: IC50 of 2 divided by IC50 of the compound
L1210 cells = assay: Cytotoxicity; type: cell-based, murine; conditions: for RP (relative potency), L1210 cells: IC50 of 2 divided by IC50 of the compound; for IC50: Mus musculus, L1210, 48 h, read-out: IC50, L1210 cells
CEM T-lymphocytes = assay: Cytotoxicity; type: cell-based, human; conditions: IC50 of 2 divided by IC50 of the compound
Nalm6 = assay: CC50 by flow cytometry with propidium iodide, Nalm6; type: cell-based, human
Summary of the method: (§1)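 Non-adherent lymphoma/leukaemia cells in RPMI were given a range of test compound concentrations (DMSO solution) for 22 h at 37°C. Plasma membrane disruption was scored by flow cytometry with propidium iodide to derive CC50, and values are the mean of three independent experiments. SI = CC50 toward NIH-3T3 fibroblasts ÷ CC50 toward the given non-adherent line.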

JURKAT = assay: CC50 by flow cytometry with propidium iodide, JURKAT; type: cell-based, human
Summary of the method: as §1

human tumor cell lines = assay: US National Cancer Institute human tumor cell line screen; type: cell-based; conditions: 48 h; Figure 4
EL-4 = assay: CC50 by flow cytometry with propidium iodide, EL-4; type: cell-based, murine
Summary of the method: as §1

[1] = CC50 by flow cytometry with propidium iodide, NIH-3T3 fibroblasts; type: cell-based, murine; conditions: mouse, NIH-3T3 fibroblasts (non-malignant)
Summary of the method: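 Adherent NIH-3T3 fibroblasts in DMEM received a range of test compound concentrations (DMSO solution) for 22 h at 37°C. CC50 was obtained by flow cytometry with propidium iodide, scoring plasma membrane disruption. Values are the mean of three independent experiments.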

CEM = assay: CC50 by flow cytometry with propidium iodide, CEM; type: cell-based, human; conditions: CC50 toward NIH-3T3 fibroblasts / CC50 toward CEM
Summary of the method: as §1

[2] = system: JURKAT, Nalm-6, SUP-T1, or CEM cells; assay: Flow cytometry analysis of apoptosis and necrosis; type: cell-based, human; conditions: after 20 h; relative to the percentage at 8 h; four non-adherent cell lines
Summary of the method: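 Test compound was incubated with JURKAT, Nalm-6, SUP-T1 or CEM cells in RPMI. After 8 and 20 h, cells were stained with Annexin-V-FITC plus propidium iodide. Flow cytometry gave the percentages of apoptotic, necrotic and viable cells.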

Sup-T1 = assay: CC50 by flow cytometry with propidium iodide, Sup-T1; type: cell-based, human
Summary of the method: as §1

Compound	IC50 (Molt 4/C8 T-lymphocytes)	RP (relative potency), Molt 4/C8 cells (Molt 4/C8 T-lymphocytes)	RP (relative potency), L1210 cells (L1210 cells)	IC50 (L1210 cells)	RP (relative potency), CEM cells (CEM T-lymphocytes)	other results
O=C1C(=Cc2ccccc2)CN(C(=O)C=CC(=O)N2CC(=Cc3ccccc3)C(=O)C(=Cc3ccccc3)C2)CC1=Cc1ccccc1 [1 f, 1,4-Bis-(3,5-dibenzylidene-4-oxo-piperidin-1-yl)but-2-ene-1,4-dione]	4400 ± 2950 nM	1.8	0.3	28900 ± 2000 nM	0.2	–
O=C1C(=Cc2ccccc2)CN(C(=O)C(=O)N2CC(=Cc3ccccc3)C(=O)C(=Cc3ccccc3)C2)CC1=Cc1ccccc1 [Compound 1a, 1,2-Bis(3,5-dibenzylidene-4-oxo-piperidin-1-yl)ethane-1,2-dione]	460 ± 110 nM	18	1.8	4460 ± 230 nM	2.5	SI (selectivity index), Nalm6 (Nalm6; CC50 toward NIH-3T3 fibroblasts / CC50 toward Nalm6): 581; CC50 (Nalm6; Homo sapiens, NALM-6, 22 h, read-out: CC50, Nalm6): 22 nM; SI (selectivity index), JURKAT (JURKAT; CC50 toward NIH-3T3 fibroblasts / CC50 toward JURKAT): 441; CC50 (JURKAT; Homo sapiens, Jurkat, 22 h, read-out: CC50, JURKAT): 29 nM; IC50 towards human tumor cell lines, comparison (human tumor cell lines): generally displays lower IC50 values than 1 b; SI (selectivity index), EL-4 (EL-4; CC50 toward NIH-3T3 fibroblasts / CC50 toward EL-4): 412; CC50 (EL-4; Mus musculus, EL4, 22 h, read-out: CC50, EL-4): 31 nM; CC50 at 22 h [1]: 12800 nM; SI (selectivity index), CEM (CEM): 376; apoptotic cells [2]: doubling; SI (selectivity index), Sup-T1 (Sup-T1; CC50 toward NIH-3T3 fibroblasts / CC50 toward Sup-T1): 33; CC50 (Sup-T1; Homo sapiens, SUP-T1, 22 h, read-out: CC50, Sup-T1): 384 nM
O=C1C(=Cc2ccccc2)CN(C(=O)CC(=O)N2CC(=Cc3ccccc3)C(=O)C(=Cc3ccccc3)C2)CC1=Cc1ccccc1 [Compound 1b, 1,3-Bis-(3,5-dibenzylidene-4-oxo-piperidin-1yl)propane-1,3-dione]	70 ± 10 nM	115	6.5	1230 ± 380 nM	9.3	–
O=C1C(=Cc2ccccc2)CN(C(=O)CCC(=O)N2CC(=Cc3ccccc3)C(=O)C(=Cc3ccccc3)C2)CC1=Cc1ccccc1 [Compound 1c, 1,4-Bis-(3,5-dibenzylidene-4-oxo-piperidin-1-yl)butane-1,4-dione]	570 ± 160 nM	14	0.6	14000 ± 1200 nM	1.5	–
O=C1C(=Cc2ccccc2)CN(C(=O)CCCC(=O)N2CC(=Cc3ccccc3)C(=O)C(=Cc3ccccc3)C2)CC1=Cc1ccccc1 [Compound 1d, 1,5-Bis-(3,5-dibenzylidene-4-oxo-piperidin-1-yl)pentane-1,5-dione]	1610 ± 50 nM	5.0	0.7	11500 ± 300 nM	0.9	–
O=C1C(=Cc2ccccc2)CN(C(=O)CCCCCCC(=O)N2CC(=Cc3ccccc3)C(=O)C(=Cc3ccccc3)C2)CC1=Cc1ccccc1 [Compound 1e, 1,8-Bis-(3,5-dibenzylidene-4-oxo-piperidin-1-yl)octane-1,8-dione]	1530 ± 540 nM	5.3	0.5	15300 ± 4200 nM	0.8	–
O=C1C(=Cc2ccccc2)CN(C(=O)C#CC(=O)N2CC(=Cc3ccccc3)C(=O)C(=Cc3ccccc3)C2)CC1=Cc1ccccc1 [Compound 1g, 1,4-Bis-(3,5-dibezylidene-4-oxo-piperidin-1-yl)-but-2-yne-1,4-dione]	–	5.4	0.8	–	0.6	–
O=C1C(=Cc2ccccc2)CN(C(=O)C=CC=CC(=O)N2CC(=Cc3ccccc3)C(=O)C(=Cc3ccccc3)C2)CC1=Cc1ccccc1 [Compound 1h, 1,6-Bis-(3,5-dibenzylidene-4-oxo-piperidin-1-yl)-hexa-2,4-diene-1,6-dione]	25100 ± 15800 nM	0.3	0.1	79000 ± 10200 nM	0.1	–
O=C1C(=Cc2ccccc2)CN(C(=O)c2ccccc2C(=O)N2CC(=Cc3ccccc3)C(=O)C(=Cc3ccccc3)C2)CC1=Cc1ccccc1 [Compound 1i, 1,2-Bis-[(3,5-dibenzylidene-4-oxo-piperidin-1-yl)-1-carbonyl]benzene]	–	9.5	1.9	–	1.3	–
O=C1C(=Cc2ccccc2)CN(C(=O)c2cccc(C(=O)N3CC(=Cc4ccccc4)C(=O)C(=Cc4ccccc4)C3)c2)CC1=Cc1ccccc1 [Compound 1j, 1,3-Bis-[(3,5-dibenzylidene-4-oxo-piperidin-1-yl)-1-carbonyl]benzene]	–	0.7	0.1	–	0.1	–
N[C@@H](Cc1ccc(N(CCCl)CCCl)cc1)C(=O)O [Melphalan, reference compound]	3240 ± 790 nM	–	–	–	–	–
